Laboratory results reported in ChEMBL document CHEMBL4229390, “Structure-guided evolution of a 2-phenyl-4-carboxyquinoline chemotype into PPARα selective agonists: New leads for oculovascular conditions” (Bioorg Med Chem Lett, 2018).
Calls of active or inactive are those of the source. No cut-off for these calls is given here.

How the values were obtained:
[1] = biological target: T1, Peroxisome proliferator-activated receptor alpha (Homo sapiens) (UniProt Q07869); experiment: Agonist activity at human PPARalpha after 22 to 24 hrs by luciferase reporter gene assay relative to GW590735
T1 sequence (whole entry): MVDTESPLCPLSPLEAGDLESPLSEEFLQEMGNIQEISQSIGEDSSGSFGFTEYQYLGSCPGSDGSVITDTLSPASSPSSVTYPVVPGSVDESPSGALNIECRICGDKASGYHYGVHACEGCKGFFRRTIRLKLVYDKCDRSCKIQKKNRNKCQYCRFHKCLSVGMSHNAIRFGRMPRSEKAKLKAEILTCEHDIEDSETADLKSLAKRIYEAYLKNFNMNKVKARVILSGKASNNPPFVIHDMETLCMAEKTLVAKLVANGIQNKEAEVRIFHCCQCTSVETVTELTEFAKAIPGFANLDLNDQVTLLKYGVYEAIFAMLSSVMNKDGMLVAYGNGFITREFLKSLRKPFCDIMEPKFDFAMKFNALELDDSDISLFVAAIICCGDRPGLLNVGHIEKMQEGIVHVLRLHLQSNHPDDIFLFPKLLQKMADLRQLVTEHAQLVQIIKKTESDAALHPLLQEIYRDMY
Summary of the method: (§1)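 Human PPAR luciferase reporter cell lines; luciferase read-out through oxyluciferin production. 10-point dose-response in triplicate, single experiment, giving EC50.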

[2] = biological target: T2, Peroxisome proliferator-activated receptor alpha (Homo sapiens, UniProt Q07869); experiment: Agonist activity at human PPARalpha after 22 to 24 hrs by luciferase reporter gene assay; summary of the method: as §1
T2 sequence (Q07869 whole entry): T1 sequence (whole entry)

[3] = biological target: T3, Peroxisome proliferator-activated receptor delta (Homo sapiens, UniProt Q03181); experiment: Agonist activity at human PPARdelta after 22 to 24 hrs by luciferase reporter gene assay
T3 sequence (Q03181 whole entry): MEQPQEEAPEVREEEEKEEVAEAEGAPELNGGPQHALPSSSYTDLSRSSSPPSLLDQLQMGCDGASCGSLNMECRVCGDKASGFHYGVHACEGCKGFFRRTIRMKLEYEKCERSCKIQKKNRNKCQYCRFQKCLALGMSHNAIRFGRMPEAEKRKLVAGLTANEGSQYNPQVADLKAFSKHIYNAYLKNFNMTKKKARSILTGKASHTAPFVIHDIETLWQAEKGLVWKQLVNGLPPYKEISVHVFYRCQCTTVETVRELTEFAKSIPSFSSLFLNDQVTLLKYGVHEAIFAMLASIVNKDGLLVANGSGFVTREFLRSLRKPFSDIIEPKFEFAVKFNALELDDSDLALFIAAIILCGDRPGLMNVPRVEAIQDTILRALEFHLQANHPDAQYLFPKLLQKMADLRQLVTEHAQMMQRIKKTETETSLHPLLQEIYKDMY

[4] = biological target: T4, Peroxisome proliferator-activated receptor gamma (Homo sapiens, UniProt P37231); experiment: Agonist activity at human PPARgamma after 22 to 24 hrs by luciferase reporter gene assay; summary of the method: as §1
T4 sequence (P37231 whole entry): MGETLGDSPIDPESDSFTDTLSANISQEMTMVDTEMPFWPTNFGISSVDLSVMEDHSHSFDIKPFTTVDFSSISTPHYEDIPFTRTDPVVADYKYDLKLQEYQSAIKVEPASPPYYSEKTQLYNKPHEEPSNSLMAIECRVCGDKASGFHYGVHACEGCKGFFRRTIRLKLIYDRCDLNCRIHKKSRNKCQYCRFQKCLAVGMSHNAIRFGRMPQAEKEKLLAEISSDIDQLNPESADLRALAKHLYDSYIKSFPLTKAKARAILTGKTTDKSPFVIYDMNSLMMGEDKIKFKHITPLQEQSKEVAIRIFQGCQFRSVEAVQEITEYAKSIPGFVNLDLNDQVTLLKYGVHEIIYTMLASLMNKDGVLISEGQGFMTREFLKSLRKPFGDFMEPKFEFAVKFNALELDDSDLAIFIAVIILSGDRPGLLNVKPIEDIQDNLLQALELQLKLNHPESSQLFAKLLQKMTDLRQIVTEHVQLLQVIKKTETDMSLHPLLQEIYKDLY

[5] = biological target: T1, Peroxisome proliferator-activated receptor alpha (Homo sapiens); experiment: Agonist activity at human PPARalpha at 5 uM after 22 to 24 hrs by luciferase reporter gene assay
Summary of the method: (§2)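 hPPARα luciferase reporter cells; read-out via oxyluciferin production. […] Fold-induction over DMSO control ± S.E. (n = 3), single experiment.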

[6] = biological target: T1, Peroxisome proliferator-activated receptor alpha (Homo sapiens); experiment: Agonist activity at human PPARalpha at 10 uM after 22 to 24 hrs by luciferase reporter gene assay; summary of the method: as §2
[7] = biological target: T2, Peroxisome proliferator-activated receptor alpha; experiment: Agonist activity at PPARalpha (unknown origin) expressed in reporter combo cells after 36 hrs by dual luciferase reporter gene assay; type: cell-based
Summary of the method: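 Human PPARα luciferase reporter cell line. Luciferase activity was read indirectly as oxyluciferin production. EC50 came from a 10-point dose-response, dosed in triplicate in a single experiment. In the initial screen, agonism was expressed as fold-induction over the DMSO control (n = 3) at 5 and 50 μM.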

[8] = biological target: T5, Peroxisome proliferator-activated receptor alpha (Mus musculus) (UniProt P23204); experiment: Agonist activity at PPARalpha in C57BL/6N mouse assessed as upregulation of Cpt1a gene expression at 10 to 100 uM after 24 hrs by RT-PCR method
T5 sequence (whole entry): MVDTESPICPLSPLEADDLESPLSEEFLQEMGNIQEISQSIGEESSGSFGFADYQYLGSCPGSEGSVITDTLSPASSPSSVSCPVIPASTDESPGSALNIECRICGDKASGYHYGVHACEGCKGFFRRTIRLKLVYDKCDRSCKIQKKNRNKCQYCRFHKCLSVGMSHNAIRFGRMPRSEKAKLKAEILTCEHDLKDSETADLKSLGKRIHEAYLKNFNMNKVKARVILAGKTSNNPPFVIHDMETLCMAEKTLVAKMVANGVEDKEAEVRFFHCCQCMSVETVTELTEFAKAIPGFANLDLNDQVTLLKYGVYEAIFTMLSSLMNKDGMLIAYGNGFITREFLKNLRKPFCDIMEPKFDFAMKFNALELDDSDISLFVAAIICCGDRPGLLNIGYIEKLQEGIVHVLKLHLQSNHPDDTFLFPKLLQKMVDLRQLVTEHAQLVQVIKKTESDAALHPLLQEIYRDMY
Summary of the method: (§3)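 Mouse 661W cells treated for 24 h; target mRNA quantified by RT-PCR (n = 6). Reported as mean ± S.D.; group differences tested with Student's t-test.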

Homo sapiens = species: Homo sapiens; experiment: Antimigratory activity in HRCEC after 10 to 24 hrs by wound healing assay; type: functional
Summary of the method: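 Wound healing (scratch) assay in human retinal capillary endothelial cells, closure assessed at 10 h and 24 h incubation. Performed three times in triplicate; mean ± S.D.; Student's t-test.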

[9] = biological target: T5, Peroxisome proliferator-activated receptor alpha (Mus musculus); experiment: Agonist activity at PPARalpha in C57BL/6N mouse assessed as upregulation of Acadm gene expression at 10 to 100 uM after 24 hrs by RT-PCR method; summary of the method: as §3
[10] = biological target: T5, Peroxisome proliferator-activated receptor alpha (Mus musculus); experiment: Agonist activity at PPARalpha in C57BL/6N mouse assessed as upregulation of PPARalpha protein expression after 24 hrs by Western blot method
Summary of the method: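 Mouse 661W cells exposed for 24 h. PPARα protein detected by Western blot and quantified by densitometry. Experiments performed three times in triplicate; mean ± S.D.; Student's t-test.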

[11] = biological target: T5, Peroxisome proliferator-activated receptor alpha (Mus musculus); experiment: Agonist activity at PPARalpha in C57BL/6N mouse assessed as upregulation of Fabp3 gene expression at 10 to 100 uM after 24 hrs by RT-PCR method; summary of the method: as §3
[12] = biological target: T5, Peroxisome proliferator-activated receptor alpha (Mus musculus); experiment: Agonist activity at PPARalpha in C57BL/6N mouse assessed as upregulation of Slc25a20 gene expression at 10 to 100 uM after 24 hrs by RT-PCR method; summary of the method: as §3

Structure (SMILES): COc1ccc(COc2ccc(CNc3cccc(C(=O)O)c3)c(OCc3ccc(OC)cc3)c2)cc1
- fold change (FC) [1]: 1.1
- EC50 [2]: 5.1 µM
- EC50 [3]: > 100 µM
- EC50 [4]: > 100 µM

Structure (SMILES): O=C(O)c1cccc(NCc2ccc(OCc3ccc(Cl)cc3Cl)cc2)c1
- Activity [5]: Active

Structure (SMILES): COc1ccc(COc2ccc(CNc3cccc(OC(C)(C)C(=O)O)c3)cc2)cc1
- Activity [6]: Active
- EC50 [3]: 38.6 µM
- Activity [5]: inactive
- EC50 [4]: 18.3 µM

Structure (SMILES): Cc1c(Cl)ccc2c(C(=O)O)cc(-c3ccccc3)nc12
- EC50 [7]: 25 to 50 µM

Structure (SMILES): CC(C)(Oc1cccc(NCc2ccc(OCc3ccccc3)cc2)c1)C(=O)O
- Activity [6]: Active
- Activity [5]: inactive

Structure (SMILES): O=C(O)c1cccc(NCc2ccc(OCc3cc(F)cc(F)c3)cc2)c1
- Activity [6]: Active
- Activity [5]: Active

Structure (SMILES): COc1ccc(COc2ccc(CNc3cccc(C(=O)O)c3)cc2)cc1
- Activity [8]: Active
- Activity (Homo sapiens): Dose-dependent effect
- Activity [9]: Active
- Activity [10]: Dose-dependent effect
- Activity [11]: Active
- Activity [12]: Active
- EC50 [3]: > 100 µM
- EC50 [4]: > 100 µM

Structure (SMILES): CC(C)(Oc1cccc(NCc2ccc(OCc3ccc(Cl)cc3)cc2)c1)C(=O)O
- Activity [6]: Active
- Activity [5]: inactive

Structure (SMILES): O=C(O)c1cccc(NCc2ccc(OCc3ccc(Cl)cc3)cc2)c1
- Activity [6]: Active
- Activity [5]: Active

Structure (SMILES): COc1ccc(COc2ccc(CNc3cccc(OC(C)(C)C(=O)O)c3)c(OCc3ccc(OC)cc3)c2)cc1
- fold change (FC) [1]: 1.4
- EC50 [2]: 2.1 µM
- EC50 [3]: 8.9 µM
- EC50 [4]: 5.6 µM

Structure (SMILES): O=C(O)c1cccc(NCc2ccc(OCc3ccc([N+](=O)[O-])cc3)cc2)c1
- Activity [5]: Active

Structure (SMILES): O=C(O)c1cccc(NCc2ccc(OCc3ccccc3)cc2)c1
- Activity [6]: Active
- Activity [5]: Active

Structure (SMILES): CC(C)(Oc1cccc(NCc2ccc(OCc3cc(F)cc(F)c3)cc2)c1)C(=O)O
- Activity [6]: Active
- Activity [5]: inactive
